Arr AP2 block: inhibitors of beta-arrestin/AP2 binding, primary screen, biochemical, GPCR trafficking, flow cytometry; beta-arrestin 1 C-terminal peptide binding to AP2 beta2-adaptin appendage (human); FITC-arrestin peptide / GST-AP2 beads; AP2 beta2 appendage carries R879A mutation; inhibition, % at 10 µM; hit rate 0.31% among 340,000;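 active means inhibition above a set limit, near 3 SD of compounds lacking own fluorescence, cut at about 54% in these data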;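 further: plate controls were DMSO wells for no effect and 5 µM unlabelled arrestin peptide for full effect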
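Assay system: GST-AP2 R879A bound to glutathione beads, E. coli-expressed; Medium: PBS with 0.05% Tween 20 and 0.1% BSA; Also added: fluorescein-tagged arrestin peptide at 50 nM final; Timing: 12 min plus 1 h, RT; Measured by: flow cytometry, FL1 (488/535 nm); Evaluation: percent drop in bead-associated FITC signal.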
B2AR ag: beta2AR agonists driving receptor internalization, primary screen, cell-based, FAP fluorogen, flow cytometry; Beta-2 adrenergic receptor (Homo sapiens), P07550; Am2.2-beta2AR cells; response, % (concentration not given with the values); hit rate 0.43% among 340,000;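 active means response above a set limit, near 3 SD of response in nonfluorescent compounds, cut at about 42% in these data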
UHRF1 MBD2 ctr: UHRF1 methylated DNA binding inhibitors, primary screen, counter-screen for MBD2 inhibitor project, biochemical, TR-FRET, human UHRF1, single concentration; E3 ubiquitin-protein ligase UHRF1 (Homo sapiens), Q96T88; UHRF1 binding to methylated oligo; AID 687016, 2013; inhibition, % at 4.4 µM; hit rate 0.75% among 370,000; in the data active means inhibition above about 21%;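 further: UHRF1 SRA domain binding a hemimethylated CpG hairpin DNA probe; 0% = median of test compound wells and 100% = reference inhibitor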
Rin1-Abl PPI inh: inhibitors of Rin1-Abl protein binding, primary screen, biochemical, TR-FRET; Tyrosine-protein kinase ABL1 (Homo sapiens) + Ras and Rab interactor 1 (Homo sapiens), …; inhibition, % at 7.35 µM; hit rate 0.4% among 360,000; AID 588664, 2011; in the data active means inhibition above about 5%, passing the limit was not always enough
Target sequence (P00519 whole entry, looked up): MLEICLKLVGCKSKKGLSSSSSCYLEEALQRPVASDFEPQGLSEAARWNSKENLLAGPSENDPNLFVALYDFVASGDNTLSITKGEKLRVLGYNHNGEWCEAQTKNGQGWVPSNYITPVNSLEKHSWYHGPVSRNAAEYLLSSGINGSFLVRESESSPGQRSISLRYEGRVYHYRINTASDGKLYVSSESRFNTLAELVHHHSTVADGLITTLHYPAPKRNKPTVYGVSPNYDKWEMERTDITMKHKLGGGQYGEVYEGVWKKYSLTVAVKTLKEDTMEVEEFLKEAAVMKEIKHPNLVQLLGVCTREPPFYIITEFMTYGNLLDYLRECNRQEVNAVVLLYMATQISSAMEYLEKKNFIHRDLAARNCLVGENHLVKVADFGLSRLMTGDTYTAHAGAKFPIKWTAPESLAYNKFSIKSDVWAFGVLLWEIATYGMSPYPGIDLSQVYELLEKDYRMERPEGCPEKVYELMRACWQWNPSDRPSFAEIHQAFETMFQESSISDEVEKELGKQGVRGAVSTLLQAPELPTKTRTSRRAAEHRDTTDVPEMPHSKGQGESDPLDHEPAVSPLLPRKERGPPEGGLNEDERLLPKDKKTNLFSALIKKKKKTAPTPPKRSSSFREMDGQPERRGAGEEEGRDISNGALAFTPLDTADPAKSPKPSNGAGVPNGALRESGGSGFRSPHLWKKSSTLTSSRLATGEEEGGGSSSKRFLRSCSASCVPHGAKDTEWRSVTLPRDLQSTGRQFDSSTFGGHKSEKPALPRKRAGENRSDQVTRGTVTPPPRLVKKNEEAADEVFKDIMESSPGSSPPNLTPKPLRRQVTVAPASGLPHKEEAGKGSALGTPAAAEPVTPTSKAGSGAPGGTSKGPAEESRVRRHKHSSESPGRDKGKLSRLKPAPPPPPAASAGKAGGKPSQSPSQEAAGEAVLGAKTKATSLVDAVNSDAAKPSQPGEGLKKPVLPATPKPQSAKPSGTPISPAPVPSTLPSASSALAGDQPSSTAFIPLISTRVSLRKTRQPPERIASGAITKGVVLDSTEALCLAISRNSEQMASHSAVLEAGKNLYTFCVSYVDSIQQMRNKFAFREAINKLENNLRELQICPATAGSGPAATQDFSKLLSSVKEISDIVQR
Target sequence (Q13671 whole entry, looked up): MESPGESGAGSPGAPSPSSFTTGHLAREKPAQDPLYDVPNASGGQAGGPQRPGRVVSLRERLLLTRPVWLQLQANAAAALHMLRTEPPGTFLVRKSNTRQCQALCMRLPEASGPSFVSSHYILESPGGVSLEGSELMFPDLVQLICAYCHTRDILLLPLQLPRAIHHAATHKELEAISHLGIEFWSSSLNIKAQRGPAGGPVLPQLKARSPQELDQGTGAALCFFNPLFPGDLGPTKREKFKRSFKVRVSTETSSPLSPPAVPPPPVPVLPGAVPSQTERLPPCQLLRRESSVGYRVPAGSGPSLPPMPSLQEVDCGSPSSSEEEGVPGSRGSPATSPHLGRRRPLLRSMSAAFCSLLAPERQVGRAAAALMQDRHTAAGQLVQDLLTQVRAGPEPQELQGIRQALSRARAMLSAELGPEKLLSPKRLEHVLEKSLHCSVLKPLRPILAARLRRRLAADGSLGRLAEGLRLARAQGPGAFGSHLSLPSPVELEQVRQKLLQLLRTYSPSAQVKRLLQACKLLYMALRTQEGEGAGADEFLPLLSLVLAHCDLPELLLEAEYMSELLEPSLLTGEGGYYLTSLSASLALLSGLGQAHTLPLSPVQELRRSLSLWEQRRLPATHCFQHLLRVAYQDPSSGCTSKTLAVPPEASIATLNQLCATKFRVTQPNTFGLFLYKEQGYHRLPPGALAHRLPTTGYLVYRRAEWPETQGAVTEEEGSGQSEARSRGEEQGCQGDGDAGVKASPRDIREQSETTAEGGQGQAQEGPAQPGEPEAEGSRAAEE
MBD2 DNA inh: inhibitors of MBD2 binding to methylated DNA, primary screen, biochemical, TR-FRET, DNA-binding domain, human; hit rate 0.31% among 370,000; MBD2 binding to methylated oligonucleotide; inhibition, % at 4.4 µM; Methyl-CpG-binding domain protein 2 (Homo sapiens), Q9UBB5; AID 686964, 2013; in the data active means inhibition above about 13%
ABHD5 PLIN5 PPI: ABHD5-PLIN5 interaction inhibitors, primary screen, cell lysate, split luciferase complementation, luminescence. Perilipin-5 (Homo sapiens) + 1-acylglycerol-3-phosphate O-acyltransferase ABHD5 (Homo …. Split G. princeps luciferase complementation, 4 h. inhibition, % at 4 µM. hit rate 0.78% among 360,000;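 active means inhibition above the mean inhibition across every tested compound plus 3 SD, cut at about 22% in these data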;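 further: 0% = DMSO only wells and the 100% control is not disclosed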
ABHD5 PLIN5 conf: ABHD5-PLIN5 interaction inhibitors, confirmation, biochemical, luminescence | shares compounds with ABHD5 PLIN5 PPI | inhibition, % at 4 µM | hit rate 67% among 2,200 | AID 651612, 2012; in the data active means inhibition above about 23%;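 further: 0% = DMSO vehicle wells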
HNF4 counter: HNF4 dimerization inhibitors, counter-screen for ABHD5-PLIN5 interaction inhibitor project, biochemical, split-luciferase complementation, luminescence; shares compounds with ABHD5 PLIN5 PPI; inhibition, % at 4 µM; hit rate 77% among 2,200;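 active means mean inhibition across replicate wells exceeding the computed hit threshold, cut at about 13% in these data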;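 further: light from luciferase halves that rejoin when HNF4 fusion proteins dimerize; 0% = DMSO only wells and the 100% control is not given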
Numbers without * were called inactive; . = not tested or not shown. This is a sample that favours compounds with a hit; in the whole collection about 2.5% have one here.

SMILES | Arr AP2 block | B2AR ag | UHRF1 MBD2 ctr | Rin1-Abl PPI inh | MBD2 DNA inh | ABHD5 PLIN5 PPI | ABHD5 PLIN5 conf | HNF4 counter
Cc1ccc(/C=N\NC(=O)CN2CCN(S(=O)(=O)c3ccc(Br)cc3)CC2)s1 | . | . | 1.8 | . | 0.7 | . | . | .
COc1cc(C=C2CCCC(=Cc3ccc(OCC4CO4)c(OC)c3)C2=O)ccc1OCC1CO1 (stereo not drawn) | . | . | -0.1 | -7.8 | -1.1 | 24.4* | 36.8* | 20.8*
COc1ccc(OC(=O)c2c(C)nn(-c3ccccc3)c2C)cc1 | 7.8 | -2.0 | 0.9 | -0.6 | 1.1 | -5.7 | . | .
CC(=O)OCC1=C(C(=O)O)N2C(=O)C(NC(=O)c3ccc(COc4c(C)cccc4Cl)o3)C2SC1 (stereo not drawn) | 43.6 | 0.6 | 8.9 | 1.0 | 12.9 | 24.6* | 17.7 | 17.5*
O=S(=O)(c1ccccc1)c1cnc(-c2ccccc2)nc1N1CCCC1 | 13.8 | 3.7 | 2.2 | 0.6 | 1.8 | -7.1 | . | .
COC(=O)c1cn(-c2ccc3c(c2)[C@]2(CC(=O)N(C)C2c2ccccc2)C(=O)N3CC(C)C)nn1 (stereo partly drawn) | . | . | 0.2 | . | -0.9 | . | . | .
COc1ccc(NC(=O)C(c2ccc(C#N)cc2)n2c(=O)c(-c3ccco3)nc3ccccc32)cc1 (stereo not drawn) | . | . | -5.2 | . | -6.9 | 23.6* | 22.4* | 0.9
CCOC(=O)c1c(CSC(=N)N)n(-c2ccccc2)c2cc(Br)c(OC(C)=O)cc12 | 7.8 | 20.5 | 2.1 | -1.7 | -0.2 | 32.2* | 29.5* | 30.2*
CCn1c2ccccc2c2cc(NC(=O)COC(=O)c3cc(Cl)cc(Cl)c3)ccc21 | . | . | -2.2 | . | -4.0 | . | . | .
O=C(COC(=O)c1cc(S(=O)(=O)N2CCOCC2)ccc1O)NCc1ccc2c(c1)OCO2 | 1.0 | 0.0 | -3.1 | 0.6 | 3.4 | 3.4 | . | .
COc1ccc(Oc2ccc(/C=C/C(=O)c3ccc(O)cc3)cc2[N+](=O)[O-])cc1 | -4.0 | 39.6 | -2.2 | -1.4 | -1.9 | 27.6* | 80.4* | 65.1*
CN(C)c1ccc(C(C(=O)NCc2ccccc2)N(Cc2cccnc2)C(=O)c2snc(C(N)=O)c2N)cc1 (stereo not drawn) | 9.1 | 11.8 | -1.9 | 1.4 | -0.8 | -0.5 | . | .
C=CCNCc1ccc(OC)cc1OC | . | . | -0.1 | . | 3.6 | . | . | .
Cc1ccccc1C(=O)N(C)[C@H]1C[C@H]2c3[nH]c4c(-c5ccc6c(c5)OCO6)cccc4c3CCN2C[C@H]1[C@H](C)O | . | . | -2.8 | . | -5.5 | . | . | .
CCCCCCCCSC1=CC(=O)C(OC)=C(OC)C1=O | . | . | -6.6 | 1.4 | -0.6 | 64.9* | 100.0* | 104.1*
CCOC(=O)c1c(NC(=O)/C=C/C(=O)O)sc(C)c1-c1ccc(C)c(C)c1 | 13.6 | 24.7 | -3.5 | 2.1 | 3.0 | 24.6* | 19.6 | 2.6
Cc1ccc(NC(=O)c2ccc(S(=O)(=O)NCc3ccco3)cc2)nc1 | -1.0 | -13.1 | -3.2 | 4.2 | 4.3 | -1.2 | . | .
Cn1cc(C(=O)N/N=C/C(Br)=C\c2ccccc2)ccc1=O | -5.3 | -5.5 | 9.5 | -3.6 | 3.8 | 25.6* | 6.7 | 26.3*
COC(=O)C1=C(C)N(C)C(=NCc2ccc(OC)cc2)NC1c1ccccc1C(F)(F)F (stereo not drawn) | . | . | 1.4 | . | 4.7 | . | . | .
O=C1CCC[C@H]2C[C@H](NCc3cccnc3)CC[C@]23CCCN13 | . | . | -1.6 | . | 0.2 | . | . | .
O=C1Nc2ccccc2/C1=C/c1ccccc1F | 4.1 | 11.3 | -1.0 | 3.2 | -1.4 | 26.8* | 44.1* | 40.6*
N#CC1=C(N)NC(=S)C(C(N)=O)C1c1ccc([N+](=O)[O-])cc1 (stereo not drawn) | -27.6 | -3.2 | -3.2 | -4.0 | -4.0 | 52.0* | -35.0 | -16.7
O=C(C#Cc1ccccc1)c1ccccc1 | . | . | -1.3 | 2.8 | -1.2 | 25.1* | 78.4* | 107.3*
COc1cc(/C=C(\C#N)c2nc3ccccc3s2)cc([N+](=O)[O-])c1O | -0.7 | 1.7 | 1.4 | 2.0 | -4.5 | 15.0 | . | .
O=C1c2ccccc2COc2ccc(O)cc21 | 12.6 | 3.3 | -1.4 | -4.5 | -4.0 | -4.4 | . | .
SMILES | Arr AP2 block | B2AR ag | UHRF1 MBD2 ctr | Rin1-Abl PPI inh | MBD2 DNA inh | ABHD5 PLIN5 PPI | ABHD5 PLIN5 conf | HNF4 counter
CSc1ccc(CN2CCC(C)(Oc3ccccc3)C2)cc1 (stereo not drawn) | . | . | -1.7 | -0.2 | -4.1 | -7.7 | . | .
CN(Cc1ccccc1)S(=O)(=O)c1cccc(C(=O)OCc2ccc(C(F)(F)F)cc2)c1 | . | . | -1.7 | . | -2.4 | . | . | .
COc1cc2c(cc1NC(=O)CC1SC(N3CCCC3)=NC1=O)oc1ccccc12 (stereo not drawn) | 23.6 | 5.3 | -0.5 | 6.2 | -6.7 | 28.7* | 16.1 | 9.7
COC(=O)[C@]12C[C@H](CC(=O)NCCc3ccccc3OC)C(=O)N(CCc3ccc(OC)c(OC)c3)C1=C[C@H](C1CCCC1)O[C@@H]2C | . | . | -2.5 | . | -5.9 | . | . | .
CCOC(=O)c1cc([N+](=O)[O-])cc([N+](=O)[O-])c1Sc1ncnc2nc[nH]c12 | 19.4 | 39.0 | -7.5 | 2.1 | -6.8 | 37.6* | 61.7* | 101.8*
COc1cccc(CN[C@@H]2CC[C@@]34CCCN3C(=O)CCC[C@H]4C2)c1 | . | . | -1.1 | . | 4.1 | . | . | .
CCCc1cc(=O)[nH]c(SCC(=O)NC2CC2)n1 | 0.4 | 2.2 | 13.7 | 4.2 | 6.0 | -3.0 | . | .
CCOC(=O)C1=CC[C@@H](c2ccccc2)N(S(=O)(=O)c2ccc(C)cc2)[C@@H]1C#N | . | . | -2.7 | . | 0.0 | 48.2* | 49.6* | 58.1*
C[C@H]1COc2cccc(N3CCCC3)c2S(=O)(=O)N1C | . | . | 0.9 | . | -1.1 | . | . | .
CCCCCc1cc(=O)oc2c(C(CCN(CC)CC)c3cc(OC)c(OC)c(OC)c3)c(OC)cc(OC)c12 (stereo not drawn) | 12.8 | 44.5* | 0.5 | -1.6 | -0.4 | 27.2* | 16.4 | 1.8
C#CCOCCOCCOCCNc1nc(N2CCN(C(=O)Cn3cc(CCCN=C(N)N)nn3)CC2)nc(N2CCN(C(=O)[C@H](Cc3ccc(O)cc3)n3cc(CCO)nn3)CC2)n1 | . | . | 9.8 | . | 4.5 | . | . | .
N#Cc1cc(Oc2cccc3cccnc23)c(-n2nnc3ccccc32)cc1C#N | 16.9 | 13.0 | -8.2 | -2.4 | 2.7 | 69.5* | 13.0 | 50.5*
CCCC[C@H](C(=O)N(C)c1ccccc1)[C@@H](O)c1ccc(Cl)cc1 | . | . | 0.8 | . | 1.4 | . | . | .
Cc1ccc(CN2CCCCC(NC(=O)c3ccccc3)C2=O)cc1 (stereo not drawn) | . | . | -0.5 | . | 2.4 | . | . | .

Source: PubChem BioAssay (several laboratories)
